According to ChEMBL document CHEMBL1135184, “2,4-Disubstituted pyrroles: synthesis, traceless linking and pharmacological investigations leading to the dopamine D4 receptor partial agonist FAUC 356” (Bioorg Med Chem Lett, 2002):

Tests used:
[1] = molecular target: 5-hydroxytryptamine receptor 2A (Sus scrofa, UniProt P50129); test: Ability to displace [3H]-Ketanserin radioligand from porcine 5-hydroxytryptamine 2A receptor
[2] = molecular target: T1, D(2) dopamine receptor (Homo sapiens, UniProt P14416); test: Ability to displace […] radioligand from cloned human Dopamine receptor D2 in CHO cells; assay type: cell-based
T1 sequence (P14416 whole entry): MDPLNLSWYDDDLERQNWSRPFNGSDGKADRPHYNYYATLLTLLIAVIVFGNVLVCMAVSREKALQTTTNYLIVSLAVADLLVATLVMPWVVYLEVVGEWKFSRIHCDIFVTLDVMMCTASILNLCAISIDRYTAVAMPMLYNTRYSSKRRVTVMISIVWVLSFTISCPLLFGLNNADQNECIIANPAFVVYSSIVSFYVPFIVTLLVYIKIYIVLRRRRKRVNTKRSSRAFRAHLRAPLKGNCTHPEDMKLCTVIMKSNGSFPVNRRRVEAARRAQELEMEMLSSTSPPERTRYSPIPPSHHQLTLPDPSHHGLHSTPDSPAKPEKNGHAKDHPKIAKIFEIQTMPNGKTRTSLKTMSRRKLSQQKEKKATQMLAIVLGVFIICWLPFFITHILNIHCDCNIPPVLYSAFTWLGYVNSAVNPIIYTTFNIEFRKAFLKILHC

[3] = molecular target: T1, D(2) dopamine receptor; test: Ability to displace [3H]spiperone radioligand from cloned human Dopamine receptor D2 in CHO cells; assay type: cell-based
[4] = molecular target: D(1A) dopamine receptor (Bos taurus, UniProt Q95136); test: Ability to displace [3H]SCH-23,390 radioligand from bovine Dopamine receptor D1
D(1A) dopamine receptor, sequence (Q95136 whole entry): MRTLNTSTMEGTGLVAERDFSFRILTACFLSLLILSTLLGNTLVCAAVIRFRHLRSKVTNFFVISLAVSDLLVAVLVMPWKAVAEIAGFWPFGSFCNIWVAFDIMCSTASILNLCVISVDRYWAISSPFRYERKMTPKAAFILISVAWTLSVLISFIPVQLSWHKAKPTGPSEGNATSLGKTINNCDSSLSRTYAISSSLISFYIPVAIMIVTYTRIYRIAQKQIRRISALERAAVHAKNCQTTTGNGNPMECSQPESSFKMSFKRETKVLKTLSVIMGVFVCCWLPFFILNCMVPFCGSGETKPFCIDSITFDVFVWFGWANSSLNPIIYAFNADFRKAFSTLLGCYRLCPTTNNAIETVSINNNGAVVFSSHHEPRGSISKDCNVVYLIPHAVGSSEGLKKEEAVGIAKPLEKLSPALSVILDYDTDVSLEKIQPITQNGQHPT

[5] = molecular target: T2, D(4) dopamine receptor (Homo sapiens, UniProt P21917); test: Ability to displace [3H]spiperone radioligand from cloned human Dopamine receptor D4 in CHO cells; assay type: cell-based
T2 sequence (P21917 whole entry): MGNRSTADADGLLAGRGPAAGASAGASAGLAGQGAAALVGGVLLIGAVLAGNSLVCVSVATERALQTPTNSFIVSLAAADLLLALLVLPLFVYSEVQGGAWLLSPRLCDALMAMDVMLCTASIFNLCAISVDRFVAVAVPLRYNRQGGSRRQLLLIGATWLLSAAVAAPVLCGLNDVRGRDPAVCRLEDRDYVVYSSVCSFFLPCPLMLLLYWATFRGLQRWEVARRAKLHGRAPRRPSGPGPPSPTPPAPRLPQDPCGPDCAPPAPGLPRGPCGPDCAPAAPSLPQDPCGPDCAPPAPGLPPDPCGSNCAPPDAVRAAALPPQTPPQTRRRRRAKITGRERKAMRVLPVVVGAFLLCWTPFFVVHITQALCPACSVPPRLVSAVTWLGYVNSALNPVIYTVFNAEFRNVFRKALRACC

[6] = molecular target: D(3) dopamine receptor (Homo sapiens, UniProt P35462); test: Ability to displace [3H]spiperone radioligand from cloned human Dopamine receptor D3 in CHO cells; assay type: cell-based
D(3) dopamine receptor, sequence (P35462 whole entry): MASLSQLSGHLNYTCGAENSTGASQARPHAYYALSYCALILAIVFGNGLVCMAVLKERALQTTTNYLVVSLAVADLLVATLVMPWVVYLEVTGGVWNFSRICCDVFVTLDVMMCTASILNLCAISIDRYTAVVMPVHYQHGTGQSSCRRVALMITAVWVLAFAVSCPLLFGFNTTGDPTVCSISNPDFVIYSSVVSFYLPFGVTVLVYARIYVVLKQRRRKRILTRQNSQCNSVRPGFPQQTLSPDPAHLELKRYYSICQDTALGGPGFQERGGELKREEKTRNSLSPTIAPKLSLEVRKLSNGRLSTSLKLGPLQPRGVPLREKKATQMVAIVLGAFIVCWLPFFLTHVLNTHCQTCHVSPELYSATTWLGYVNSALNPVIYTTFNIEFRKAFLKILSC
How it was run: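 Human D3 receptor stably expressed in CHO cells, membranes labelled with [3H]spiperone in a competition format.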

[7] = molecular target: T2, D(4) dopamine receptor; test: Effective concentration of compound required against human Dopamine D4.2 receptor; assay type: functional
[8] = molecular target: T3, D(4) dopamine receptor (Homo sapiens) (UniProt P21917)
T3 sequence (whole entry): T2 sequence (P21917 whole entry)

5-hydroxytryptamine receptor 2A, sequence (P50129 whole entry): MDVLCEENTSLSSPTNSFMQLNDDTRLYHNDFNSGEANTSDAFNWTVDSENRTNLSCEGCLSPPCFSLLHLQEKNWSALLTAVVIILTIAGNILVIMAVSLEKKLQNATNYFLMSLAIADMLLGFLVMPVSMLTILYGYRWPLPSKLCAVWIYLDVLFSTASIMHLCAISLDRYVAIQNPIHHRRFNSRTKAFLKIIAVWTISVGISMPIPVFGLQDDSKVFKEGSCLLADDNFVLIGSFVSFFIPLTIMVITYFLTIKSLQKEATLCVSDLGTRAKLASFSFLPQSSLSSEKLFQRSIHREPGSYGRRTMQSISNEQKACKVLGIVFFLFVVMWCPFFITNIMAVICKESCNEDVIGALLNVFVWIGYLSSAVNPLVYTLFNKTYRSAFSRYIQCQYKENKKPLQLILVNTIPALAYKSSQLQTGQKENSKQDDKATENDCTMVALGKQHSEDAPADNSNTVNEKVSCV

| Compound | Ki [1] | Ki [2] | Ki [3] | Ki [4] | Ki [5] | Ki [6] | EC50 [7] | EC50 [8] |
| --- | --- | --- | --- | --- | --- | --- | --- | --- |
| c1ccc(-c2c[nH]c(CN3CCN(c4ccccc4)CC3)c2)cc1 | 1.3 µM | 0.23 µM | 0.17 µM | 2.1 µM | 0.012 µM | 0.54 µM | 0.0068 µM | – |
| C(#Cc1c[nH]c(CN2CCN(c3ccccc3)CC2)c1)c1ccccc1 | – | 0.76 µM | 0.55 µM | 2.7 µM | 0.083 µM | 0.67 µM | – | – |
| c1ccc(N2CCN(Cc3ccc[nH]3)CC2)cc1 | – | 3.1 µM | 3 µM | 5.4 µM | 0.1 µM | 0.57 µM | – | – |

Further lines, results first:

| Ki [1] | Ki [2] | Ki [3] | Ki [4] | Ki [5] | Ki [6] | EC50 [7] | EC50 [8] | Compound |
| --- | --- | --- | --- | --- | --- | --- | --- | --- |
| 0.61 µM | 3.7 µM | 8 µM | 4.6 µM | 0.021 µM | 1.8 µM | 0.0056 µM | – | N#Cc1c[nH]c(CN2CCN(c3ccccc3)CC2)c1 |
| 0.45 µM | 2.4 µM | 3.4 µM | 1.2 µM | 0.018 µM | 0.72 µM | – | 0.0078 µM | N#Cc1cc(CN2CCN(c3ccccc3)CC2)c[nH]1 |
| 0.38 µM | 0.77 µM | 0.58 µM | 2 µM | 0.0059 µM | 0.85 µM | 0.0019 µM | – | C#Cc1c[nH]c(CN2CCN(c3ccccc3)CC2)c1 |
